In the library only some 1.8% were active in any assay of this set; here they are far more common.
Efflux pump inh = antifungal efflux pump inhibition, Nile Red retention; inhibition, % at 10 µM; 330,000 tested, 0.44% active; AID 485275; S. cerevisiae Candida pump triplex;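 active means plate passing quality check with inhibition over a set limit, or well fluorescence over plate mean plus 4 SD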;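 further: Nile Red retained in pooled yeast measured as flow cytometry median fluorescence; 0% = buffer negative control and 100% = Enniatin B positive control; higher means more Nile Red kept so more efflux inhibition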
Cneo AK release = causes C. neoformans cell lysis; adenylate kinase release luminescence, 4 h; normalised: neutral wells 0, clomiphene wells 100; lysis activity, % at 15 µM; 360,000 tested, 0.2% active;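 active means mean lysis activity across replicates of at least 80%, whatever share of replicates individually reach that level; inactive means mean lysis activity below 80%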
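Material – Cryptococcus neoformans yeast cells · Quantity – 5 × 10^6 yeast cells/mL · Buffer or medium – YPD medium · Compound – single dose · Timing – 4 h static compound exposure, 37 °C, read 1 h post-reagent · Signal – adenylate kinase release luminescence · Read-out basis – lysis from increased AK signal · Benchmarks – Clomiphene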
Statin myotox sup = protects C2C12 myotubes from simvastatin toxicity | rescue of ATP level, % at 7.49 µM | 330,000 tested, 0.78% active | ATP luminescence, 48 h; scaled: DMSO 0, geranylgeraniol control 100 | AID 602340;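 active means mean ATP rescue above about 67%, or every replicate alone reaching that limit, limit read from the data, passing the limit was not always enough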;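 further: myotubes were challenged with 10 µM simvastatin during compound exposure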
SUMO Mot1 rescue = inhibitors of SUMOylation pathway: yeast Mot1-301 growth rescue. S. cerevisiae Mot1-301 growth rescue, ATP luminescence, 38.5C; percent above DMSO median, 100 means doubled. growth rescue, % at 18.8 µM. 320,000 tested, 1% active;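 active means every valid replicate shows activation above 250% relative to neutral control wells; inactive means the rest, any valid replicate at or below 250%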;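 further: OY570 slx delta 5 strain wells were the positive control but not used for scaling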
Yeast Mot1 SUMO = yeast SUMO pathway inhibition in dose response. growth activity, percent, % at 42 µM. 2,300 tested, under 10 active. shares compounds with SUMO Mot1 rescue. S. cerevisiae Mot1-301 galactose growth, ATP luminescence, 24 h; -100 = growth of slx-deleted rescue strain;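 active means Signal drops as the depositor expects, and the fitted half-maximal dose is no more than ten times the top valid tested dose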;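 further: more negative values mean stronger growth rescue toward the control strain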
* marks the source's active call; other numbers are inactive results; / = not tested or not shown; + = active, no number; [ ] = remark or other dose.

SMILES	Efflux pump inh	Cneo AK release	Statin myotox sup	SUMO Mot1 rescue	Yeast Mot1 SUMO
Cn1ccnc1C(O)c1cccc(OCc2ccccc2)c1 (centres undefined)	0.1	-2.9	-14.6	-12.6	/
COc1cccc(NC(=O)C(=O)NCC(c2ccco2)N2CCc3ccccc3C2)c1 (centres undefined)	0.0	0.7	3.7	-2.8	/
O=C1N=C(N2CCN(c3ccccc3)CC2)SC1Cc1ccccc1 (centres undefined)	0.3	/	/	529.8*	0.3
COc1ccc2c(c1)OC[C@H]1[C@H]2N2C(=O)c3cc(Br)ccc3NC(=O)[C@@]2(C)[C@H]1c1ccccc1	0.5	-3.9	-0.1	468.3*	-0.4
Cc1cc(C)c2c(c1)/C(=N/NS(=O)(=O)c1ccc(Br)cc1)CCC2	0.0	5.1	18.3	33.3	/
Nc1nnc(SCc2ccc(Cl)cc2)s1	-0.2	/	9.7	-7.8	/
COc1cccc(-c2c(NC(=O)c3ccco3)oc3ccc(Cl)cc3c2=O)c1	0.2	3.7	6.7	5.8	/
COc1cc2c(cc1OC)CN(S(=O)(=O)c1cccc(F)c1)CC2	0.1	-8.8	-6.1	+	0.2
NC(=O)c1cccc2cc3ccccc3cc12	0.3	/	/	624.9*	0.7
C[C@H]1CN([C@@H](C)CO)C(=O)c2cccc(NC(=O)c3ccncc3)c2O[C@H]1CN(C)C(=O)Nc1ccc2c(c1)OCO2	/	-10.9	-12.2	/	/
O=C1N=c2ccccc2=C1c1sc(NS(=O)(=O)c2ccccc2)nc1O	-0.1	/	/	-5.3	/
CC(NC(=O)CN(C)CC(=O)Nc1ccc(Cl)cc1)c1ccc(F)cc1 (centres undefined)	0.1	-0.2	-5.8	-18.2	/
C=C[C@@H]1c2c(F)cccc2N(S(=O)(=O)c2ccc(C)cc2)[C@H](c2ccc(OC(C)=O)cc2)C1(C#N)C#N	-0.1	-1.3	8.8	-19.5	/
O=C1CC(=O)C(n2cncn2)C(c2ccc(Cl)cc2Cl)C1 (centres undefined)	0.1	2.5	/	+	-0.1
COc1cc(CO)cc(I)c1O[C@H]1C=C(C(=O)NCCO)C[C@@H](N(C(=O)c2cc3ccccc3oc2=O)C2CCCCCC2)[C@@H]1O	/	-3.5	/	/	/
COc1ccc(NC(=O)CN(c2ccc(C(C)C)cc2)S(=O)(=O)c2c(C)noc2C)cc1OC	0.3	5.0	5.1	366.9*	0.2
CCCNS(=O)(=O)c1cccc2cccnc12	0.1	-1.9	-8.5	-19.2	/
CCn1c(SCC(=O)OC)nnc1-c1ccncc1	0.2	-3.3	/	825.5*	0.3
Cc1cc(C)c(OCC(=O)Nc2ccccc2N2CCCCC2)c(C)c1	0.1	/	/	287.4	/
O=C1C(=C2SCCCS2)CC/C1=C\c1ccc(F)cc1	0.1	/	14.8	4.3	/
O=C(OCC(=O)N1CCN(C(=O)c2ccco2)CC1)c1cc(=O)c2ccccc2o1	-0.1	1.0	/	2.6	/
CCn1cc(/C=C(\NC(=O)c2ccccc2Cl)C(=O)N2CCN(C)CC2)c2ccccc21	/	0.9	-3.2	/	/
COCCCN1C(=O)C(CC(=O)NCc2cccs2)CC(C(=O)N(C)C)=C1C (centres undefined)	/	3.5	2.7	/	/
O=C(Nc1ccc(F)cc1)N[C@H]1C=C[C@@H](CC(=O)N2CCCCC2)O[C@H]1CO	/	1.9	2.6	/	/
CCOC(=O)c1sc2ncnc(N3CCN(c4ccc(OC)cc4)CC3)c2c1C	0.0	-0.2	12.9	622.5*	0.5
SMILES	Efflux pump inh	Cneo AK release	Statin myotox sup	SUMO Mot1 rescue	Yeast Mot1 SUMO
Cc1nc(-c2ccncc2)sc1C(=O)Nc1ccc(Br)cc1	-0.1	/	/	744.7*	-0.5
CCN(C(=O)Nc1ccccc1OC)c1c(N)n(Cc2ccccc2)c(=O)[nH]c1=O	0.1	-12.5	6.0	471.4*	0.0
CC(C)CC(=O)Nc1nnc(CCc2ccccc2)s1	0.1	0.4	-0.1	-3.5	/
COc1ccc(OC)c(N(CC(=O)N2CCCC2)S(=O)(=O)c2ccccc2)c1	0.5	-1.6	-3.6	468.8*	0.8
O=C(/C=C/c1ccc(Cl)cc1Cl)Nc1cccc(S(=O)(=O)NC2=NCCCCC2)c1	0.1	/	/	546.8*	0.7
C[C@H](NS(=O)(=O)OCC(Cl)(Cl)Cl)C1CC1c1ccccc1 (some centres undefined)	0.0	2.1	13.4	71.1	/
COCCCn1c(=O)c2ccccc2n(Cc2ccccc2C)c1=O	0.2	-1.3	13.2	454.8*	0.2
CN(C)/C=C1\C(=O)Oc2ccccc2C1=O	0.0	1.4	/	185.9	/
COc1cc(C(=O)Oc2cccnc2)cc(OC)c1OC	0.1	-1.4	-5.7	480.9*	-0.2
COc1ccccc1C(=O)N/C(=N/c1nc(C)cc(C)n1)Nc1ccccc1	0.1	/	/	7.7	/
O=C(Oc1ccc(F)cc1)c1ccc2c(=O)n3c(nc2c1)CCC3	0.1	/	/	-8.0	/
COc1cccc(S(=O)(=O)Nc2cccc(C(=O)N3CCOCC3)c2)c1	0.0	2.6	-8.9	477.8*	0.1
Cc1ccc(S(=O)(=O)NN2C(=O)c3ccccc3NC2c2ccccc2F)cc1 (centres undefined)	-0.1	-1.3	16.5	428.8*	0.5
COc1ccc(C2C(C(=O)Nc3cc(OC)c(OC)c(OC)c3)c3ccccc3C(=O)N2C)cc1 (centres undefined)	0.2	-1.5	-55.3	465.2*	0.0
COc1ccc(OC)c(NC(=O)CNC(=O)Cn2ccc3ccccc3c2=O)c1	-0.1	0.2	1.5	503.4*	0.1
CCCOC(=O)c1c(-c2ccc(OC)cc2)oc2ccc(-c3ccc(OC)nc3)cc12	-0.3	5.2	-34.2	632.6*	-0.3
O=C(COC(=O)C1CC(=O)N(Cc2ccccc2)C1)Nc1ccccc1F (centres undefined)	-0.1	/	/	543.8*	-0.2[21 µM]
O=C(O)c1ccc(-n2c(-c3cc(-c4ccco4)[nH]n3)n[nH]c2=S)cc1	-0.1	-0.3	7.9	/	/
CC(C)Cn1c(SCC(=O)N2CCOCC2)nc2ccccc2c1=O	0.0	2.4	-2.5	/	/
CCOC(=O)C(NC(=O)c1ccccc1)(N1CCOCC1)C(F)(F)F (centres undefined)	-0.1	-1.1	5.5	+	0.0
COc1ccc(/C(O)=C2/C(=O)C(=O)N(CCN(C)C)C2c2ccccc2)cc1Cl (centres undefined)	-0.1	2.6	-0.4	/	/
Cc1ccc(-n2nnnc2C(Cl)(Cl)c2nnnn2-c2ccc(C)cc2)cc1	0.0	/	/	+	-0.4
c1ccc(CNc2ccc3ccccc3n2)nc1	-0.1	-2.1	-11.5	364.7*	-1.6
CCCc1c(C(=O)N/N=C(\C)c2ccc(O)cc2)nnn1-c1nonc1N	-0.6	2.1	6.1	-1.8	/
COCC(=O)n1nc(-c2ccccc2)nc1NCc1ccc(N(C)C)cc1	0.4	-0.8	14.8	862.2*	-0.1
CC(C)(C)NC(=O)C(c1ccncc1)N(C(=O)Cn1nnc(-c2ccc(F)cc2)n1)c1ccccc1 (centres undefined)	0.0	/	-1.5	11.1	/
Cc1ccc(N(C(C)C(=O)O)S(=O)(=O)c2c(C)n[nH]c2C)cc1 (centres undefined)	0.0	2.0	-12.3	530.7*	0.2
